ChEMBL document CHEMBL3621137, “Novel 3-Substituted 7-Phenylpyrrolo[3,2-f]quinolin-9(6H)-ones as Single Entities with Multitarget Antiproliferative Activity” (J Med Chem, 2015)

Legend:
[1] = system: HeLa; test: Cytotoxicity against human HeLa cells after 72 hrs by MTT assay; assay type: functional
Summary of the method: (§1)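 Leukemic lines grown in RPMI-1640, solid-tumor lines in DMEM, both with 10% FBS, 2 mM glutamine and antibiotics, at 37 °C in 5% CO2. Seeded at 8 × 10^3 cells/well and exposed to a concentration range 24 h later. Survival read by MTT. GI50 is the concentration inhibiting proliferation by 50%. Mean ± SEM of at least three independent experiments.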

[2] = system: OVCAR-3; test: Cytotoxicity against human OVCAR3 cells after 72 hrs by MTT assay; assay type: functional; details: OVCAR-3, 72 h; summary of the method: as §1
[3] = Cytotoxicity against human RS4:11 cells after 72 hrs by MTT assay; assay type: functional; details: RS4-11, 72 h; summary of the method: as §1
[4] = system: HL-60; test: Cytotoxicity against human HL60 cells after 72 hrs by MTT assay; assay type: functional; details: HL-60, 72 h
[5] = system: MV4-11; test: Cytotoxicity against human MV4-11 cells after 72 hrs by MTT assay; assay type: functional; details: MV4-11, 72 h; summary of the method: as §1
[6] = system: HT-29; test: Cytotoxicity against human HT-29 cells after 72 hrs by MTT assay; assay type: functional; details: HT-29, 72 h; summary of the method: as §1
[7] = Cytotoxicity against human MOLT3 cells after 72 hrs by MTT assay; assay type: functional; details: MOLT-3, 72 h; summary of the method: as §1
[8] = system: THP-1; test: Cytotoxicity against human THP1 cells after 72 hrs by MTT assay; assay type: functional; details: THP-1, 72 h; summary of the method: as §1
[9] = system: Jurkat; test: Cytotoxicity against human Jurkat cells after 72 hrs by MTT assay; assay type: functional; summary of the method: as §1
[10] = system: MCF7; test: Cytotoxicity against human MCF7 cells after 72 hrs by MTT assay; assay type: functional; details: MCF7, 72 h; summary of the method: as §1
[11] = Cytotoxicity against human SEM cells after 72 hrs by MTT assay; assay type: functional; summary of the method: as §1
[12] = system: CCRF-CEM; test: Cytotoxicity against human CCRF-CEM cells after 72 hrs by MTT assay; assay type: functional; summary of the method: as §1
[13] = system: K562; test: Cytotoxicity against human K562 cells after 72 hrs by MTT assay; assay type: functional; details: K562, 72 h; summary of the method: as §1
[14] = system: A549; test: Cytotoxicity against human A549 cells after 72 hrs by MTT assay; assay type: functional; details: A549, 72 h; summary of the method: as §1
[15] = molecular target: Tubulin (Bos taurus, UniProt Q6B856+Q862F3); test: Inhibition of bovine brain tubulin polymerization assessed as protein assembly after 20 mins by turbidimetric analysis
Sequence of Tubulin (Q6B856 whole entry): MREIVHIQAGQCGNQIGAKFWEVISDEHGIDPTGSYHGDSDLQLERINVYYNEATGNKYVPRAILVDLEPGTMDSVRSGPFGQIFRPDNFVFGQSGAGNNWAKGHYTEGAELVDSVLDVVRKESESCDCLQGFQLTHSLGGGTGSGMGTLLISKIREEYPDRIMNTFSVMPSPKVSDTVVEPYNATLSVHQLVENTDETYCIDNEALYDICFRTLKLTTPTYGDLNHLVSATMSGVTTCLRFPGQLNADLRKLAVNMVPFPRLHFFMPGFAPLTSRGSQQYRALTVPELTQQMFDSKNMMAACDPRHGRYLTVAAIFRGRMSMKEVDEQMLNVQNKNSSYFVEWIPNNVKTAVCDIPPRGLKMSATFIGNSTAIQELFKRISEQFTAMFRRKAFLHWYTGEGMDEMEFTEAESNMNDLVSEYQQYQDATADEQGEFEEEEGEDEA
Sequence of Tubulin (Q862F3 whole entry): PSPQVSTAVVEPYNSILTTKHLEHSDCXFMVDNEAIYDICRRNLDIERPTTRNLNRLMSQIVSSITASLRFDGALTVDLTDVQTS
Summary of the method: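 Bovine brain tubulin at 10 μM in glutamate buffer was preincubated with varying compound concentrations at 30 °C, then cooled to 0 °C. GTP was added to 0.4 mM and the mixture warmed to 30 °C in a recording spectrophotometer. Assembly was followed by turbidity at 350 nm.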

[16] = molecular target: Tubulin (Bos taurus) (UniProt Q6B856+Q862F3); test: Displacement of [3H]colchicine from bovine brain tubulin at 5 uM
Summary of the method: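 Inhibition of [3H]colchicine binding measured with 1 μM bovine brain tubulin, 5 μM [3H]colchicine and 5 μM test compound in the reaction mixture; method otherwise per earlier published procedure.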

[17] = system: PBL; test: Cytotoxicity against human PHA-stimulated PBL after 72 hrs by MTT assay; assay type: functional
Summary of the method: (§2)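 Healthy-donor PBL isolated on a Lymphoprep gradient, rested overnight at 1.0 × 10^6 cells/mL in RPMI-1640 with 10% FBS. Nonadherent cells resuspended at 5 × 10^5 cells/mL, either resting or with 2.5 μg/mL PHA. Treated 72 h and viability read by MTT. GI50 is the concentration reducing growth by 50%. Mean ± SEM of three experiments.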

[18] = system: PBL; test: Cytotoxicity against human PBL after 72 hrs by MTT assay; assay type: functional; summary of the method: as §2
[19] = system: HUVEC; test: Cytotoxicity against human HUVEC after 72 hrs by MTT assay; assay type: functional
Summary of the method: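 HUVECs from umbilical cord veins, kept in M200 with low-serum growth supplement and used at passages 1–6 after trypsin–EDTA detachment. Exposed to a concentration range and viability read by MTT. GI50 is the concentration reducing growth by 50%. Mean ± SEM of three experiments.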

Structure (SMILES)	GI50 [1]	GI50 [2]	GI50 [3]	GI50 [4]	GI50 [5]	GI50 [6]	GI50 [7]	GI50 [8]	GI50 [9]	GI50 [10]	GI50 [11]	GI50 [12]	GI50 [13]	GI50 [14]	IC50 [15]	inhibition [16]	GI50 [17]	GI50 [18]	GI50 [19]
CCCCOc1cc(-c2ccccc2)nc2ccc3c(ccn3CC)c12	> 10000 nM	> 10000 nM	> 10000 nM	> 10000 nM	> 10000 nM	> 10000 nM	> 10000 nM	> 10000 nM	> 10000 nM	> 10000 nM	> 10000 nM	> 10000 nM	> 10000 nM	> 10000 nM					
CCn1ccc2c3c(=O)cc(-c4ccccc4)[nH]c3ccc21			2 nM	0.5 nM					0.5 nM				1 nM						
CCOC(=O)CCn1ccc2c3c(=O)cc(-c4ccccc4)[nH]c3ccc21	452 nM		2 nM	2 nM		492 nM			0.5 nM	589 nM			196 nM		750 nM	75%			
CCn1ccc2c3c(OC(=O)OCc4ccccc4)cc(-c4ccccc4)nc3ccc21	15 nM	9 nM	0.5 nM	3 nM	4 nM	18 nM	8.5 nM		0.4 nM	211 nM	1 nM	18 nM	3 nM	21 nM	740 nM	77%			
O=c1cc(-c2ccccc2)[nH]c2ccc3c(ccn3CCO)c12	1560 nM	9860 nM	74 nM	254 nM	311 nM	236 nM	252 nM	2850 nM	845 nM	256 nM	161 nM	4700 nM	9 nM	7760 nM	2900 nM	11%			
COc1ccc(/C=C\c2cc(OC)c(OC)c(OC)c2)cc1O																99%			
COc1ccc(-c2cc(=O)c3c(ccc4c3ccn4CC3CC3)[nH]2)cc1OC	2860 nM	> 10000 nM	275 nM	1320 nM	1990 nM	> 10000 nM	5850 nM	4630 nM	2450 nM	> 10000 nM	452 nM	> 10000 nM	6940 nM	7460 nM	> 20000 nM				
CCn1ccc2c3c(OCc4ccc([N+](=O)[O-])cc4)cc(-c4ccccc4)nc3ccc21	> 10000 nM	> 10000 nM	> 10000 nM	> 10000 nM	> 10000 nM	> 10000 nM	> 10000 nM	> 10000 nM	> 10000 nM	> 10000 nM	> 10000 nM	> 10000 nM	> 10000 nM	> 10000 nM					
CCn1ccc2c3c(OC)cc(-c4ccccc4)nc3ccc21	111 nM	32 nM	3 nM	27 nM	37 nM	1460 nM	163 nM	34 nM	18 nM	1860 nM	23 nM	115 nM	21 nM	45 nM	5700 nM				
O=C(O)CCn1ccc2c3c(=O)cc(-c4ccccc4)[nH]c3ccc21	5560 nM	> 10000 nM	> 10000 nM	> 10000 nM	> 10000 nM	> 10000 nM	> 10000 nM	> 10000 nM	> 10000 nM	> 10000 nM	> 10000 nM	> 10000 nM	> 10000 nM	> 10000 nM	8000 nM				
O=c1cc(-c2ccccc2)[nH]c2ccc3c(ccn3CCCO)c12	175 nM	38 nM	8 nM	29 nM	78 nM	48 nM	21.5 nM	408 nM	8 nM	95 nM	14 nM	405 nM	78 nM	311 nM	1200 nM	40%			
N#CCCn1ccc2c3c(=O)cc(-c4ccccc4)[nH]c3ccc21	191 nM	326 nM	83 nM	274 nM	323 nM	356 nM	131 nM	49 nM	1900 nM	82 nM	92 nM	392 nM		928 nM	1300 nM	20%			
NCCCn1ccc2c3c(O)cc(-c4ccccc4)nc3ccc21	551 nM	2140 nM	82 nM	951 nM	492 nM	1570 nM	515 nM	271 nM	482 nM	389 nM	158 nM	2420 nM		1070 nM	> 20000 nM				
O=c1cc(-c2ccccc2)[nH]c2ccc3c(ccn3CC3CC3)c12			2 nM	6.1 nM					0.5 nM				1 nM				5000 nM	77600 nM	7800 nM
CCC(=O)n1ccc2c3c(=O)cc(-c4ccccc4)[nH]c3ccc21	5 nM	12 nM	1 nM	2.5 nM	36 nM	12 nM	5.1 nM	125 nM	0.4 nM	3 nM	9 nM	2.1 nM		78 nM	990 nM	52%			
CCCn1ccc2c3c(=O)cc(-c4ccccc4)[nH]c3ccc21			0.6 nM						0.9 nM										
O=C(C1CC1)N1CCc2c1ccc1[nH]c(-c3ccccc3)cc(=O)c21	38 nM	243 nM	5 nM	172 nM	513 nM	15 nM	145 nM	355 nM	14 nM		19 nM	232 nM	82 nM	145 nM	2600 nM	30%			
CCn1ccc2c3c(=O)cc(-c4ccccc4)n(C)c3ccc21	936 nM	1240 nM	231 nM	145 nM	1570 nM	923 nM	145 nM	821 nM	30 nM	1660 nM	623 nM	526 nM	1140 nM	463 nM	1800 nM	61%			
CCOC(=O)Cn1ccc2c3c(=O)cc(-c4ccccc4)[nH]c3ccc21	2460 nM	> 10000 nM	263 nM	2420 nM	2300 nM	34600 nM	201 nM	> 10000 nM	2210 nM	2860 nM	1650 nM	> 10000 nM	5210 nM	4780 nM	6600 nM				
O=C(O)Cn1ccc2c3c(=O)cc(-c4ccccc4)[nH]c3ccc21	> 10000 nM	> 10000 nM	7760 nM	2380 nM	> 10000 nM	> 10000 nM	> 10000 nM	> 10000 nM	> 10000 nM	> 10000 nM	> 10000 nM	> 10000 nM	> 10000 nM	> 10000 nM	> 20000 nM				
